Measured values as given in ChEMBL document CHEMBL3351960, “Lumazine peptides penilumamides B-D and the cyclic pentapeptide asperpeptide A from a gorgonian-derived Aspergillus sp. fungus” (2014).
≈ marks a conversion by molar mass, not a printed value. Calls of active or inactive are those of the source. The calls are words filed in the database; no cut-off is given here. *1 amine or outer side, *2 acyl side, *3 side chain or, on linkers, in order; H or OH if unused. Where a SMILES comes first, the peptide text is derived from it. [ ]: non-standard residue; d: D form. X1 = O=C(c1cc(O)ccc1N[*:1])[*:2]

How the values were obtained:
K562 = test: Cytotoxicity against human K562 cells by MTT assay; format: functional, cell-based
Method in brief: (§1)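 K562 erythroleukemia and HL-60 promyelocytic leukemia cells were scored by MTT method, with adriamycin as positive control.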

[1] = system: Respiratory syncytial virus; test: Antiviral activity against respiratory syncytial virus; format: functional, organism-based
Method in brief: (§2)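 Tested against RSV and HSV-1 by established procedures, with ribavirin as positive control.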

Nocardia brasiliensis = test: Antibacterial activity against Nocardia brasiliensis; format: functional, organism-based
Method in brief: (§3)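 Run by a previously published antibacterial method against a 10-strain panel, with ciprofloxacin as positive control.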

HeLa = test: Cytotoxicity against human HeLa cells by SRB assay; format: functional, cell-based
Method in brief: (§4)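 A549 lung carcinoma, HCT-116 colorectal cancer and HeLa cervical carcinoma cells were scored by sulforhodamine B assay, with adriamycin as positive control.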

[2] = system: Staphylococcus epidermidis; test: Antibacterial activity against Staphylococcus epidermidis; format: functional; method in brief: as §3
HL-60 = test: Cytotoxicity against human HL60 cells by MTT assay; format: functional, cell-based; method in brief: as §1
Pseudomonas aeruginosa = test: Antibacterial activity against Pseudomonas aeruginosa; format: functional, organism-based; method in brief: as §3
Kocuria rhizophila = test: Antibacterial activity against Kocuria rhizophila; format: functional, organism-based; method in brief: as §3
Staphylococcus aureus = test: Antibacterial activity against Staphylococcus aureus; format: functional, organism-based; method in brief: as §3
Bacillus cereus = test: Antibacterial activity against Bacillus cereus; format: functional; method in brief: as §3
Human alphaherpesvirus 1 = test: Antiviral activity against HSV1; format: functional, organism-based; method in brief: as §2
Salmonella enterica = test: Antibacterial activity against Salmonella enterica; format: functional, organism-based; method in brief: as §3
Vibrio parahaemolyticus = test: Antibacterial activity against Vibrio parahaemolyticus; format: functional, organism-based; method in brief: as §3
Acetylcholinesterase = test: Inhibition of AChE (unknown origin) by Ellman's method; conditions: Homo sapiens
HCT-116 = test: Cytotoxicity against human HCT116 cells by SRB assay; format: functional, cell-based; method in brief: as §4
Escherichia coli = test: Antibacterial activity against Escherichia coli; format: functional, organism-based; method in brief: as §3
A549 = test: Cytotoxicity against human A549 cells by SRB assay; format: functional, cell-based; method in brief: as §4
Pseudomonas putida = test: Antibacterial activity against Pseudomonas putida; format: functional, organism-based; method in brief: as §3

SMILES | Activity (K562) | Activity [1] | Activity (Nocardia brasiliensis) | Activity (HeLa) | Activity [2] | Activity (HL-60) | Activity (Pseudomonas aeruginosa) | Activity (Kocuria rhizophila) | Activity (Staphylococcus aureus) | Activity (Bacillus cereus) | Activity (Human alphaherpesvirus 1) | Activity (Salmonella enterica) | Activity (Vibrio parahaemolyticus) | inhibition (Acetylcholinesterase) | Activity (HCT-116) | Activity (Escherichia coli) | Activity (A549) | Activity (Pseudomonas putida) | MIC [2] | MIC (Bacillus cereus)
COC(=O)c1ccccc1NC(=O)[C@H](CCSC)NC(=O)c1cnc2c(n1)c(=O)n(C)c(=O)n2C | inactive | inactive | inactive | inactive | inactive | inactive | inactive | inactive | inactive | inactive | inactive | inactive | inactive | inactive | inactive | inactive | inactive | inactive |  | 
C[C@H](NC(=O)c1cnc2c(n1)c(=O)n(C)c(=O)n2C)C(=O)Nc1ccccc1C(N)=O | inactive | inactive | inactive | inactive | inactive | inactive | inactive | inactive | inactive | inactive | inactive | inactive | inactive | inactive | inactive | inactive | inactive | inactive |  | 
COC(=O)c1ccccc1NC(=O)[C@H](CCS(C)(=O)=O)NC(=O)c1cnc2c(n1)c(=O)n(C)c(=O)n2C | inactive | inactive | inactive | inactive | inactive | inactive | inactive | inactive | inactive | inactive | inactive | inactive | inactive | inactive | inactive | inactive | inactive | inactive |  | 
C[C@@H]1NC(=O)[C@H](Cc2ccc(O)cc2)NC(=O)c2cc(O)ccc2NC(=O)[C@@H]2CCCN2C(=O)[C@H](C)NC1=O (cyclo(AAP[X1]Y)) |  |  |  |  |  |  |  |  |  |  |  |  |  |  |  |  |  |  | 12.5 µM (≈ 6.72 µg/mL) | 12.5 µM (≈ 6.72 µg/mL)
COC(=O)c1ccccc1NC(=O)[C@H](CC[S+](C)[O-])NC(=O)c1cnc2c(n1)c(=O)n(C)c(=O)n2C (some centres undefined) | inactive | inactive | inactive | inactive | inactive | inactive | inactive | inactive | inactive | inactive | inactive | inactive | inactive | inactive | inactive | inactive | inactive | inactive |  | 
